Sampled rows, rich in hits. Any-hit rate of the full collection: about 4%.
Cardio protect: cardioprotection against H2O2-induced cell death, primary screen, uHTS, H9c2 cells, ATPLite luminescence. H9c2 cardiomyocytes, H2O2 injury protection, 2 h. protection from H2O2 cell death, % at 20 µM. 0.63% of 360,000 active. AID 588492, 2011;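 active means compounds giving at least 50% protection of heart cells from peroxide-induced death in the single-dose screen, raw or plate-pattern-corrected value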;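 further: 0% = DMSO wells with peroxide and 100% = DMSO wells without peroxide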
GRIN3A LBD mod: binders of NR3A ligand-binding domain, primary screen, biophysical, differential scanning fluorimetry, uHTS | Tm shift relative to glycine control, % at 25 µM | Glutamate receptor ionotropic, NMDA 3A (GRIN3A) ligand-binding domain | NR3A LBD differential scanning fluorimetry, Tm shift; 0% = protein alone, 100% = glycine-bound protein | 2.5% of 340,000 active;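 active means melting temperature shift of at least 10% of the positive control shift, at one fixed dose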
FAS TE block: FAS thioesterase domain inhibitors, primary screen, biochemical, fluorescence intensity, uHTS; recombinant FAS-TE, OMFH fluorogenic substrate, fluorescence endpoint; inhibition, % at 15 µM; 0.67% of 360,000 active; AID 602261, 2012;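 active means compounds whose normalised, plate-corrected inhibition of enzyme fluorescence in the single-dose primary screen is 50% or more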;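 further: 0% = DMSO with enzyme and 100% = substrate without enzyme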
Arr AP2 block: inhibitors of beta-arrestin/AP2 binding, primary screen, biochemical, GPCR trafficking, flow cytometry. 0.31% of 340,000 active. inhibition, % at 10 µM. AID 504490, 2011. FITC-arrestin peptide / GST-AP2 beads; AP2 beta2 appendage carries R879A mutation;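 active means inhibition above a set limit, near 3 SD of compounds lacking own fluorescence, cut at about 54% in these data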;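 further: plate controls were DMSO wells for no effect and 5 µM unlabelled arrestin peptide for full effect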
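Test system: GST-tagged AP2 beta2-adaptin appendage (R879A) on 4 µm glutathione beads; also added: fluorescein-tagged arrestin peptide at 50 nM final; timing: 12 min plus 1 h, RT; signal: flow cytometry, FL1 (488/535 nm); read-out: percent drop in bead-associated FITC signal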
SENP1 inh: human SENP1 catalytic domain inhibitors, primary screen, biochemical, FRET, uHTS. Sentrin-specific protease 1 (Homo sapiens), Q9P0U3. recombinant SENP1 catalytic domain, CyPet-SUMO1-YPet FRET cleavage. 0.21% of 360,000 active. inhibition, % at 10 µM;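 active means inhibition at least 30% at 10 µM, raw YFP signal under a set limit, fluorescence ratio 0.5 to 1.5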;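 further: 0% = enzyme with DMSO and 100% = no enzyme wells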
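material = recombinant human SENP1 catalytic domain, His6-tagged | quantity = 20 pM enzyme | reagent = 25 nM SUMO1 FRET substrate | compound dosing = 10 µM single point, 0.5% DMSO | timing = 50 min enzyme reaction, room temperature, light-protected | detection = FRET, CFP and YFP emission | control set = no-enzyme low, enzyme-DMSO high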
hiPSC survival: enhancers of single-cell hiPSC survival, primary screen, ATPlite luminescence. 100% = ROCK inhibitor wells, 0% = DMSO. survival enhancement, % at 20 µM. 0.044% of 360,000 active. AID 602274, 2012; in the data active means survival enhancement above about 18%;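 further: cells exposed to compounds for 16 hours before the ATP read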
Starred values were filed as active, the others as inactive; nt = no result given.

SMILES | Cardio protect | GRIN3A LBD mod | FAS TE block | Arr AP2 block | SENP1 inh | hiPSC survival
CCc1ccc(NC(=O)c2cccc(NC3=NC4CS(=O)(=O)CC4S3)c2)cc1 (stereo not drawn) | -9 | -7 | -2 | -2 | 1 | 0
CN(C)c1ccc(/C=C/C=C2/SC(=S)N(c3ccccc3)C2=O)cc1 | -16 | 1 | 29 | 41 | 72* | 0
O=C(Nc1ccc2oc(=O)ccc2c1)c1cc2ccccc2o1 | 3 | 9 | 0 | 0 | -1 | -2
Cc1cc(C)n2nc(C(=O)N/N=C/c3cccc(Cl)c3)nc2n1 | 4 | 12* | 2 | 10 | 3 | -1
NC(=O)CC(NC(=O)Cc1cccc2ccccc12)c1ccc(NCc2ccccc2)c([N+](=O)[O-])c1 (stereo not drawn) | 0 | 2 | -2 | 1 | 5 | 0
COc1cccc(NC(=O)CSCC(=O)Nc2ccccc2)c1 | -1 | -2 | -1 | 0 | 1 | -2
Cc1nc2c(N=Nc3ccccc3F)c(N)nn2c(N)c1C#N | 22 | 15* | -2 | 11 | 2 | -1
ClCc1csc(-c2ccc(Cl)cc2)n1 | -14 | 13* | 6 | -8 | 1 | -2
COc1ccc2nc(Nc3ccccc3)sc2c1 | -21 | 30* | 11 | 1 | 2 | -1
CCOC(=O)c1ccc(S(=O)(=O)N2CCC(C(=O)NCC3COc4ccccc4O3)CC2)cc1 (stereo not drawn) | -8 | nt | 11 | nt | -3 | 2
O=C(Cn1cnc([N+](=O)[O-])c1)Nc1cc(Oc2ccc(Cl)cc2Cl)cc([N+](=O)[O-])c1 | -29 | 12* | 27 | 0 | 1 | -3
CC(C)N1CCC1(C)C(=O)Nc1nccc2cccnc12 (stereo not drawn) | 7 | nt | -11 | nt | 3 | -2
COc1ccccc1/C=C1\SC(=S)N(CCC(=O)NNC(=O)c2ccccc2O)C1=O | 60* | 11* | 15 | 2 | -10 | 0
COc1cc(SSc2cc(OC)cc([N+](=O)[O-])c2N)c(N)c([N+](=O)[O-])c1 | -16 | 37* | 0 | 34 | 2 | 0
O=[N+]([O-])c1cc(C(F)(F)F)ccc1NCCc1c[nH]c2ccccc12 | -12 | 29* | 38 | 0 | 6 | 3
COc1ccc(NC(=O)c2cn(-c3ccccc3)nc2-c2cc3ccccc3o2)cc1 | 4 | 11* | 33 | 21 | -2 | -3
C=Cc1ccc(CC2(C)C(=O)Nc3ccc(Cl)cc32)cc1 (stereo not drawn) | -6 | nt | 13 | nt | 1 | -1
O=C(CCC(=O)c1ccc(F)cc1)Nc1cccc(S(=O)(=O)Nc2cccc(Cl)c2)c1 | -10 | 28* | 22 | 3 | 2 | -1
N#C/C(=C(/O)COC(=O)c1ccccc1O)c1nc2ccccc2s1 | -22 | 13* | 2 | 9 | -49 | 7
O=S(=O)(N[C@H]1C[C@@H](NS(=O)(=O)OCC(Cl)(Cl)Cl)C2CCCCC21)OCC(Cl)(Cl)Cl (stereo partly drawn) | -28 | 18* | 21 | 1 | 2 | -2
O=C(OCc1ccccc1)N1CCC2CC1c1ccc(N3CCNCC3)cc12 (stereo not drawn) | -18 | nt | -9 | nt | -2 | -2
Cc1c(NC(=O)c2ccc3c(c2)OCO3)cccc1-c1nc2ccccc2s1 | -6 | -8 | -4 | -7 | 2 | -1
COc1ccc(-c2nnc3sc(-c4ccco4)nn23)cc1OC | 58* | 0 | 7 | -19 | -10 | 0
CN(C)S(=O)(=O)c1ccc(N2CCCC2)c(C(=O)OCC(=O)NC2(C#N)CCCCC2)c1 | 2 | 2 | 2 | -11 | 4 | 0
Cc1ccc(C(=O)NCC(=O)Nc2ccc(C)c(S(=O)(=O)Nc3ccc(Cl)cc3)c2)s1 | -5 | 11* | 17 | 0 | -2 | 0
C#Cc1ccc(NC(=O)C2(C)CCN2C(=O)CC(c2ccccc2)c2ccccc2)cc1 (stereo not drawn) | -7 | nt | 25 | nt | -4 | -2

High-throughput results from PubChem BioAssay.
